Results taken from ChEMBL document CHEMBL1126640, “Inhibition studies of some serine and thiol proteinases by new leupeptin analogues” (J Med Chem, 1993).
Where a SMILES comes first, the peptide text is derived from it.

Experiments:
[1] = target: T1, Serine protease 1 (Bos taurus, UniProt P00760); test: Inhibition of trypsin with benzoyl-L-arginine ethyl ester as substrate; […]
T1 sequence (P00760 whole entry): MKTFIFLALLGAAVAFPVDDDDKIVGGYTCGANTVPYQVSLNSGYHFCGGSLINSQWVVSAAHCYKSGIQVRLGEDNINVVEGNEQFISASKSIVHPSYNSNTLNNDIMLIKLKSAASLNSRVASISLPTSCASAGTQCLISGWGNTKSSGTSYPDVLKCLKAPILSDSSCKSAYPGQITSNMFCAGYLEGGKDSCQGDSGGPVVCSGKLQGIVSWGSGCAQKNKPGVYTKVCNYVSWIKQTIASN

[2] = target: T2, Plasminogen (Bos taurus, UniProt P06868); test: Inhibition of plasmin with Val-L-Leu-L-lysine-p-nitroanilide as substrate
Method in brief: (§1)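 Bovine plasma plasmin (6.24 mg/mL stock) in 0.45 M Tris pH 8.0 with 0.011 M NaCl, preincubated ± inhibitor 2.5 min at 37 °C. Reaction started with D-Val-L-Leu-L-Lys p-nitroanilide (0.0031 M stock); A405 change over 1 min. IC50 read from % inhibition vs log[inhibitor], ≥4 concentrations, each ≥3 times. NA: ≥100 µM lowers activity ≤25%.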

[3] = target: T3, Cathepsin B (Bos taurus, UniProt P07688); test: Inhibition of cathepsin B with Cbz-L-lysine-p-nitrophenyl ester; Not significantly active
Method in brief: (§2)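 Bovine spleen cathepsin B stock (0.163 mg/mL) in 0.10 M sodium phosphate pH 6.0 with 0.10 mg/mL DTT. Diluted in 0.10 M phosphate pH 6.0, preincubated ± inhibitor 2.5 min at 30 °C. Started with Nα-Cbz-L-lysine p-nitrophenyl ester (0.0024 M stock); A405 change over 1 min. IC50 from % inhibition vs log[inhibitor], ≥4 concentrations in ≥3 repeats. NA means ≤25% activity loss at 100 µM or more.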

[4] = target: T4, Plasma kallikrein (Homo sapiens, UniProt P03952); test: Inhibition of kallikrein with benzoyl-L-arginine ethyl ester as substrate
[5] = target: T5, Prothrombin (Bos taurus, UniProt P00735); test: Inhibition of thrombin with benzoyl-Phe-Val-arginine- p-nitroanilide as substrate
Method in brief: (§3)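 Bovine plasma thrombin (19.7 NIH units/mL stock) in 0.01 M Tris pH 8.0, preincubated ± inhibitor 2.5 min at 37 °C. Benzoyl-Phe-Val-Arg p-nitroanilide (0.0005 M stock in 6.8% DMSO/buffer) initiated; A405 change over 1 min. Percent inhibition at ≥4 concentrations (≥3 repeats) plotted against log concentration for IC50.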

[6] = target: T3, Cathepsin B; test: Inhibition of cathepsin B with Cbz-L-lysine-p-nitrophenyl ester as substrate; method in brief: as §2
[7] = target: T4, Plasma kallikrein; test: Inhibition of kallikrein with benzoyl-L-arginine ethyl ester as substrate; Not significantly active
[8] = target: T5, Prothrombin; test: Inhibition of thrombin with benzoyl-Phe-Val-arginine- p-nitroanilide as substrate; Not significantly active; method in brief: as §3
[9] = target: T1, Serine protease 1; test: Inhibition of trypsin with benzoyl-L-arginine ethyl ester as substrate
[10] = target: T2, Plasminogen; test: Inhibition of plasmin with Val-L-Leu-L-lysine-p-nitroanilide; Not significantly active; method in brief: as §1

T4 sequence (P03952 20-390 limits assumed): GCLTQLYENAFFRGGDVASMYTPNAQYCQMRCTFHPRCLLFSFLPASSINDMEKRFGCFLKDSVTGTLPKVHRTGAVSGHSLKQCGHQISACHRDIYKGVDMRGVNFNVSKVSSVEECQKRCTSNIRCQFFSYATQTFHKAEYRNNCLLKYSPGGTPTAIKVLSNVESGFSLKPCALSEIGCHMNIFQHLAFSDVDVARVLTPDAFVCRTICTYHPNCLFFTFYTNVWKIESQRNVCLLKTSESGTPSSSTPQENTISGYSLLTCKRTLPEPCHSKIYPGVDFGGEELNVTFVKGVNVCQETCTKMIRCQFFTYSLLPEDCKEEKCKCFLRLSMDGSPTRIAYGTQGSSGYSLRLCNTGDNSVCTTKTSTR
T4 sequence (P03952 391-638 limits assumed): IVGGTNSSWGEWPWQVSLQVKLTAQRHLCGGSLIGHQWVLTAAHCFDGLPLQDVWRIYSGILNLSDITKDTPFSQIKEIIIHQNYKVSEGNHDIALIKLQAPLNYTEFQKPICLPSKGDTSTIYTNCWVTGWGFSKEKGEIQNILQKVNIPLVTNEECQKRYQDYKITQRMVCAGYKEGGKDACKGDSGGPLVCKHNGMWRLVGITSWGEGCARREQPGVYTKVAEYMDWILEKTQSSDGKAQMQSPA
T2 sequence (P06868 104-583 limits assumed): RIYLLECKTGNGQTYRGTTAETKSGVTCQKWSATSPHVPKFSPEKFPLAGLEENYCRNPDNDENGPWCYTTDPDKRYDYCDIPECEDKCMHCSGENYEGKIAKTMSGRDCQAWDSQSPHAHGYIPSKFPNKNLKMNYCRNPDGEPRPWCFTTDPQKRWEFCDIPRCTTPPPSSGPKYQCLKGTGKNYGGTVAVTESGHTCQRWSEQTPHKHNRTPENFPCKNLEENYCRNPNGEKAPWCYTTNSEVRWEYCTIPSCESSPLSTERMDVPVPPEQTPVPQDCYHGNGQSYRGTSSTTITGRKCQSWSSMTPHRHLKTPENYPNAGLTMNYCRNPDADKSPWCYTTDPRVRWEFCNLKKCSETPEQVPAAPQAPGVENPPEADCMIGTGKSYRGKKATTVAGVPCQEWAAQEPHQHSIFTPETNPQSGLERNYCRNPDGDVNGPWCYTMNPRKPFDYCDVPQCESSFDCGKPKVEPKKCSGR
T2 sequence (P06868 584-812 limits assumed): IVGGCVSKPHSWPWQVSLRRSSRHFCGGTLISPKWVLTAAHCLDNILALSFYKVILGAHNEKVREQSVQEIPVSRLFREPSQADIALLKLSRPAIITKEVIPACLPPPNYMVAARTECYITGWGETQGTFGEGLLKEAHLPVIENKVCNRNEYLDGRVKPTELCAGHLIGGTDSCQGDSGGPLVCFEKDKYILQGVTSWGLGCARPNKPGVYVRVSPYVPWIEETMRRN

IC50 [1] | IC50 [2] [µM] | IC50 [3] | IC50 [4] [µM] | IC50 [5] [µM] | IC50 [6] [nM] | IC50 [7] | IC50 [8] | IC50 [9] [µM] | IC50 [10] | Structure (SMILES)
– | 11 | – | 35 | 18 | 150 | – | – | 9.1 | – | CC[C@H](C)[C@H](NC(=O)[C@H](CC(C)C)NC(C)=O)C(=O)N[C@H](C=O)CCCN=C(N)N (Ac-Leu-Ile-Arg-aldehyde)
Not Active | 3.6 | – | 41 | 8.2 | 1100 | – | – | – | – | CC(=O)N[C@@H](CC(C)C)C(=O)N[C@@H](Cc1ccccc1)C(=O)N[C@H](C=O)CCCN=C(N)N (Ac-Leu-Phe-Arg-aldehyde)
Not Active | – | – | – | – | 100 | Not Active | Not Active | – | Not Active | CC(=O)N[C@@H](CC(C)C)C(=O)N[C@@H](Cc1ccccc1)C(=O)N[C@H](C=O)CCCCN (Ac-Leu-Phe-Lys-aldehyde)
Not Active | 5.6 | – | 25 | 66 | 1600 | – | – | – | – | CC(=O)N[C@@H](CC(C)C)C(=O)N[C@@H](Cc1ccc(O)cc1)C(=O)N[C@H](C=O)CCCN=C(N)N (Ac-Leu-Tyr-Arg-aldehyde)
Not Active | – | – | 16 | – | 130000 | – | Not Active | – | Not Active | CC(=O)N[C@@H](CC(C)C)C(=O)N[C@H](C(=O)N[C@H](C=O)CCCN=C(N)N)C(C)C (Ac-Leu-Val-Arg-aldehyde)
– | 7.7 | – | 16 | 71 | 1500 | – | – | 37 | – | CC(=O)N[C@@H](Cc1ccccc1)C(=O)N[C@@H](CC(C)C)C(=O)N[C@H](C=O)CCCN=C(N)N (Ac-Phe-Leu-Arg-aldehyde)
Not Active | – | – | – | – | 18000 | Not Active | Not Active | – | Not Active | CC(=O)N[C@@H](Cc1ccccc1)C(=O)N[C@@H](CC(C)C)C(=O)N[C@H](C=O)CCCCN (Ac-Phe-Leu-Lys-aldehyde)
– | 2.2 | – | 28 | 1.8 | 39 | – | – | 12 | – | CC(=O)N[C@@H](Cc1ccccc1)C(=O)N[C@H](C(=O)N[C@H](C=O)CCCN=C(N)N)C(C)C (Ac-Phe-Val-Arg-aldehyde)

The next lines start with the compound.

Structure (SMILES) | IC50 [1] | IC50 [2] [µM] | IC50 [3] | IC50 [4] [µM] | IC50 [5] [µM] | IC50 [6] [nM] | IC50 [7] | IC50 [8] | IC50 [9] [µM] | IC50 [10]
CC[C@H](C)[C@H](NC(C)=O)C(=O)N[C@@H](CC(C)C)C(=O)N[C@H](C=O)CCCN=C(N)N (Ac-Ile-Leu-Arg-aldehyde) | Not Active | 67 | Not Active | 54 | 94 | – | – | – | – | –
CC[C@H](C)[C@H](NC(C)=O)C(=O)N[C@@H](CC(C)C)C(=O)N[C@H](C=O)CCCCN (Ac-Ile-Leu-Lys-aldehyde) | Not Active | 17 | – | – | – | 2000 | Not Active | Not Active | – | –
CC(=O)N[C@@H](CC(C)C)C(=O)N[C@@H](CC(C)C)C(=O)N[C@H](C=O)CCCCN (Ac-Leu-Leu-Lys-aldehyde) | Not Active | 18 | – | – | – | 130 | Not Active | Not Active | – | –
CC(=O)N[C@@H](CC(C)C)C(=O)N[C@H](C(=O)N[C@H](C=O)CCCCN)C(C)C (Ac-Leu-Val-Lys-aldehyde) | – | 13 | – | – | 140 | 4 | Not Active | – | 45 | –
CC(=O)N[C@@H](Cc1ccc(O)cc1)C(=O)N[C@@H](CC(C)C)C(=O)N[C@H](C=O)CCCN=C(N)N (Ac-Tyr-Leu-Arg-aldehyde) | Not Active | 78 | – | 26 | 35 | 22000 | – | – | – | –
CC(=O)N[C@H](C(=O)N[C@@H](CC(C)C)C(=O)N[C@H](C=O)CCCN=C(N)N)C(C)C (Ac-Val-Leu-Arg-aldehyde) | – | 65 | – | 19 | 170 | 100000 | – | – | 130 | –
CC(=O)N[C@H](C(=O)N[C@@H](CC(C)C)C(=O)N[C@H](C=O)CCCCN)C(C)C (Ac-Val-Leu-Lys-aldehyde) | Not Active | – | – | – | – | 28000 | Not Active | Not Active | – | Not Active
CC(=O)N[C@@H](CC(C)C)C(=O)N[C@@H](CC(C)C)C(=O)N[C@H](C=O)CCCNC(=N)N [LEUPEPTIN] | – | 3.7 | – | 40 | 12 | 310 | – | – | 8.1 | –
